Measured values: the EternaBench riboswitch data

System: MS2 coat protein
Experiment: apparent Kd, MS2 coat protein; higher = weaker binding; RNA-MaP array; FMN 200 µM where present
Outline: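 The titrant was SNAP-549-labelled MS2 coat protein, run from 0.7 or 1.5 nM in doubling steps to 3 µM. It was applied to designs transcribed by stalled E. coli RNA polymerase on Illumina sequencing-chip clusters, without ligand first and then with constant ligand, in 100 mM Tris-HCl pH 7.5, 80 mM KCl, 4 mM MgCl2, BSA, DTT, yeast tRNA and Tween-20. The apparent Kd is the median of filtered per-cluster binding-curve fits, with green signal normalised to red-channel RNA signal and control-cluster median Fmax.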

[1] = designed as: ON switch for flavin mononucleotide, no ligand
[2] = ligand present: flavin mononucleotide, designed as: ON switch for flavin mononucleotide
[3] = designed as: OFF switch for flavin mononucleotide, no ligand
[4] = ligand present: flavin mononucleotide, designed as: OFF switch for flavin mononucleotide

| Sequence | apparent Kd [1] [nM] | apparent Kd [2] [nM] | apparent Kd [3] [nM] | apparent Kd [4] [nM] |
| --- | --- | --- | --- | --- |
| UUUUUACUUGCAGGAUAUGGAGACAUGAGGAUCACCCAUGUAUGAUAAGCUAAAUUAUGCUGUGGCCAGAAGGGUAUUAUUCUU | 63.2 | 57.4 | – | – |
| AUCAGCUCGGCAGGAUAUACAUCACUGCUUCGGCAGUGUAUUAAGAUCACAUGAGGAUCACCCAUGUAGAAGGGCCGAGCUGAU | – | – | 34.1 | 389 |
| AAGGUGUUAGGAUAUCGUAGUUUGAGGCAGACGGGAUUUUGCGAGAAGGAACAUGAGGAUCACCCAUGUAGGAU | – | – | 27.2 | 30.4 |
| UAUAUAUAGUAAGGAUAUGUAUUUAUUCUAUAAACAGAAGGUACUGACAUGAGGAUCACCCAUGUUUUAGUGUGGGCAUGUAGA | – | – | 39.9 | 38.8 |
| UUGGACGUCGUAGGAUAUGUAGGAUACUCCUACAUGAGGAUCACCCAUGUUGACAUGGAAGAAGGACAGAAGGACGAUGUCCAU | 753 | 50.5 | – | – |
| GCCUGCUGGCGAGGAUAUUCUGUGAGGUUCCGGCUCGUGUCUGUUACAUGAGGAUCACCCAUGUGGGAGAAGGUGUCUGUGGCC | – | – | 6.15 | 6.13 |
| AGAGACCUCACAGGAUAUGCUGGACUUUGUCCAGCAGAAGGGUGAAAACAUGAGGAUCACCCAUGUAUGGUCUCCAAAUUUAAA | 186 | 12.1 | – | – |
| CAGCUCGUGUGAGGAUAUGCCGCCGUUUCGGCUGCAGAAGGUGCUACGUUACAUGAGGAUCACCCAUGUCUCUGUUGUUUCGUU | 23.5 | 20.6 | – | – |
| GGACCACAUCAGGAUAUGACUAGCUUCGGCUAGUCAGAAGGGAUGACAUGAGGAUCACCCAUGUGAUCAGGUCC | – | – | 77.5 | 127 |
| AACAUGCUAGGAUAUACAAGACAAAUUGGGCAUCCGCAUGGACAUGAGGAUCACCCAUGUAGAAGGAGUAUAAA | – | – | 167 | 278 |
| GGACACCGAUCAGGAUAUACACGGCAUUCCAGAAACAUGAGGAUCACCCAUGUAGAAGGGAUCUGCGUCCUAAACAUAUCCAUU | – | – | 5.12 | 9.28 |
| AAUUUAAUACAUGAGGAUCACCCAUGUAAUACUUGUAAGAUCAAGGAUAUCAGCUCGAUUAGAGCUGAGAAGGUGAUCACAUGU | 73.1 | 204 | – | – |
| AAAACAUACCGAGGAUAUUCAUAUAAUAAAUAAACAUGAGGAUCACCCAUGUGGCGAAAGCCUAGGGAGAAGGCGGAAUGCUAA | 149 | 31.8 | – | – |
| GUCAGCUCGUGAGGAUAUACAACACUGCUUCGGCAGUGUAUUAAGAUCACAUGAGGAUCACCCAUGUAGAAGGCACGAGCUGAU | – | – | 42.1 | 832 |
| ACUUUGUUUGAGAAGGUGAAGUGGAAACAUGAGGAUCACCCAUGUAUUAGGAAGCCUGGUUUUGUCAAGGAUAUCGGGUAAAGA | 12 | 10.1 | – | – |
| AAAACAUGAGGAUCACCCAUGUAAAGAUCGGUUAAUAGAGGUGAGGAUAUACGAACUUAAAGGUAGUAGAAGGCACUGGGUACA | 47.1 | 35.5 | – | – |
| GUGUACAGAGGAUAUACAUGGGCAUGAAAACAUGCAUCUUCACAUGAGGAUCACCCAUGUAGAAGGCUGUACAC | – | – | 24.6 | 16.9 |
| CCUCCACAUUAGGAUAUCGUCACAGAAAUGUGACGAGAAGGAAUGACAUGAGGAUCACCCAUGUUAACGUGAUG | – | – | 34.4 | 195 |
| CUGAGCAAUGUAGGAUAUCGACUGGAAUACAGUCGAGAAGGACAUGAGGAUCACCCAUGUAAAUGAGUGAAUAAUAAAGCUCAG | – | – | 735 | 345 |
| GGAUGAUUAAUAGGAUAUUAUUUGUAAAAUGGUUAAGAAGGAUUAAUGAUUUAAACGACCAGAUACAUGAGGAUCACCCAUGUA | 24.4 | 21.9 | – | – |
| UGUCGGAGCAGAGGAUAUUACAUGAGGAUCACCCAUGUAUGAACCAAUAGCUGGAAACAGCAAUGUAAGAAGGCUGCUGCGACA | – | – | 12.8 | 182 |
| AAACAUGUCCGAGGAUAUCUGAGAUUAUUUUCAAGAGAAGGCGGACAUGAGGAUCACCCAUGUCUCUCCUCAUCAACUCCAAAU | – | – | 8.61 | 54.5 |
| GGGUAGAUCCGAGGAUAUACAAUCCGGAAACGGUACAUGAGGAUCACCCAUGUAGAAGGCGGAUCUACAGGUACUAAAGUACCC | – | – | 6.32 | 8.65 |
| UUAUGAGAGCAGGAUAUCUUAUUUUUUUUUUAUAGAGAAGGGCUCACAUGAGGAUCACCCAUGUGGUCCUAGAU | – | – | 32.5 | 52.5 |
| UGGACGACCCGAGGAUAUCAAAGGCCCGGGUAAGUUCCUCAGACAUGAGGAUCACCCAUGUUAAAUGAGAAGGCGGGUAGCCGA | – | – | 203 | 268 |
| AUCAGCUCGUCAGGAUAUACAUCACUGCUUCGGCAGUGUAUUAAGAUUACAUGAGGAUCACCCAUGUAGAAGGGACGAGCUGAU | – | – | 17.2 | 20.8 |
| UCGUAUAUACAAGGAUAUCAAUUAUUGCUAAAUUCAACAUGAGGAUCACCCAUGUAACUAUGGAGUGAGAAGGUGUAAUGACUU | 504 | 476 | – | – |
| AGAAUGGGCGAGAAGGGAGUACAUGAGGAUCACCCAUGUGGUUCAUGGUGCUCAGGAUAUCGAUAGACCAAGGAGAGCCUUUGG | – | – | 21.9 | 185 |

| Sequence | apparent Kd [1] [nM] | apparent Kd [2] [nM] | apparent Kd [3] [nM] | apparent Kd [4] [nM] |
| --- | --- | --- | --- | --- |
| AUAAUUUUAUUUUUCUAUUAUAUCAGAAGGCAUUACAUGAGGAUCACCCAUGUUUUGGAUAGUAAUGAGGAUAUGAUAUGGUUA | – | – | 11.1 | 28.2 |
| AUUAUUAUAAAUUUGGCAAGAAUCAGAAGGCGUUACAUGAGGAUCACCCAUGUUUUGUAUAGUAACGAGGAUAUGAUAUGGAAA | – | – | 17 | 12.9 |
| ACAUGAGGAUGAGGAUAUUCAUACAUGAGGAUAGAAGAAGGCAUACAUGAGGAUCACCCAUGUAUACACAUGAGGAUCACCCAU | – | – | 82.5 | 85.3 |
| GCUACAUAUAUUAAGUAUGAUUAACUAGAAGGUAGAUACAUGAGGAUCACCCAUGUUAAGAGUUCUAAGGAUAUAGUUUGUAGC | 113 | 56.6 | – | – |
| UCGUUUUUUGAGGAUAUGCGACGUUUUUUCGUCGUAGAAGGCGAUACAUGAGGAUCACCCAUGUUUAUGGGCAU | – | – | 190 | 318 |
| UUAUAAAGUGUGAGGAUAUGCUGGUCGAUAGAUCAGCAGAAGGCACAUGAGGAUCACCCAUGUAAUAUAUUUUU | – | – | 48 | 239 |
| GUAGCAUACCGAGGAUAUUCAUACAGGAAACAGACAUGAGGAUCACCCAUGUGGCGAAAGCCUUGGGAGAAGGCGGAAUGCUAC | 146 | 22.7 | – | – |
| UUUUAACAUGAGGAUCACCCAUGUGAGGAUAUCGAAAUUUAUAUUAAUAUUAAUAAAACGAGAAGGCACAUUUU | – | – | 82.2 | 90.1 |
| CGCCAAUUGGCACAGGAUAUGAGCAUGCUCACAUGAGGAUCACCCAUGUGAUUACCAACGCAAAAUCAGAAGGGUGCCCUCGUCA | 147 | 97.1 | – | – |
| AAAAAAAAAACUCAGGAUAUAGAUAAUUGAACAUGAGGAUCACCCAUGUAGUGAAAAAAAAAAAAUUAGAAGGGAGGAAAAAAAAA | 67.8 | 58.8 | – | – |
| AACGUGGCAAAGGAUAUCCACACGGCAAAGCCGGGAGAAGGUUGCACAUGAGGAUCACCCAUGUGAACCAAACA | – | – | 14.9 | 17.8 |
| GUGCUUGUCGGAGGAUAUGGUUACAUGAGGAUCACCCAUGUUAUGCUUGGUUACUUGUUUAGUUUCCAGAAGGUCGGUUGGUUG | – | – | 61.1 | 71.2 |
| GCAGGUCGGAAGGAUAUGAAUCUGCUCGCAGUUUCAGAAGGUCUGACAUGAGGAUCACCCAUGUUGGGCGCAUC | – | – | 56.5 | 236 |
| AAUGUUUUCAUAGGAUAUUGACUUUUAUUUAUUCAAGAAGGAUGAUAACAUGAGGAUCACCCAUGUUAAAAUGGAUUAACUAGU | – | – | 16.1 | 26.6 |
| CGAGGUGGAGUGAGGAUAUCGUGUUCGAAAGAACGUGAGAAGGCACAUGAGGAUCACCCAUGUGAUUCAGCUCG | – | – | 24.6 | 69.4 |
| CUUUUGUGAGGAUAUUAGUAGUAAAUAAAUAUAAUUACUACUGAGAAGGCACAUGAGGAUCACCCAUGUUCCUC | – | – | 34.1 | 186 |
| CUUUUGUGAGGAUAUUGGUAGUAAAUAAAUAAAAUUACUACUGAGAAGGCACAUGAGGAUCACCCAUGUUCCUC | – | – | 31.2 | 221 |
| AGAAAACAUGAGGAUCACCCAUGUAGAAAUAUGGGAGGAUAUACAAAGACGAAAGUCGAGGUAGAAGGCCUAAAGA | 100 | 23.4 | – | – |
| AAAAACCGAGGAUAUACAUGAGGAUCACCCAUGUCAAAAAAAAAAAAAAAAAAAAAAGGUAGAAGGCGGAAAAA | – | – | 64.3 | 57.9 |
| UAAACGUUCUAGAAGGUGCUUUUGUUAAACAAGCAAGGAUAUAGACAUGAGGAUCACCCAUGUCUUUAAGACAUCGACAUACUU | – | – | 7.91 | 8.63 |
| AGCUGUGGCCGAGGAUAUCUGAAAACUCAAACCGAAAUAUAAUCGGACAUGAGGAUCACCCAUGUAGAGAAGGCGGUCUCAGCA | – | – | 53 | 117 |
| CGAGAAAUCGUAGGAUAUGGUGAUGUACAUGAGGAUCACCCAUGUCCGUCUUCUCUCACAAGAUGCCAGAAGGACGAUUUCUGG | 712 | 122 | – | – |
| AAAUAAACUAGCAUAAUAACCUCACAUGAGGAUCACCCAUGUCAGGAUAUCUGUCCUAAAAGGACAGAGAAGGGACGUGCUAGG | – | – | 5.68 | 6.95 |
| UUGCGGUAGGAGAAGGACAGAGGCUUCAUUACAUACAUGAGGAUCACCCAUGUAGGAUAUCCUACCUAACGCGGACUCCUCCUG | – | – | 10.7 | 20.1 |
| GGACGUAAAGAGAAGGGCUACUGGUUGAAACCUGCGGCCUCUGGAACAUGAGGAUCACCCAUGUAGCAGGAUAUCUUUGCAUCA | – | – | 180 | 14.7 |
| AAUUAUUAUUGAGGAUAUCGUAGUGAAACACUACGAGAAGGCGGUAUAAACAUGAGGAUCACCCAUGUGAGCCUGAUGCUUAUG | – | – | 28.9 | 58.9 |
| ACGUAUAGAGGAUAUAGUGAAUAUUACAUGAGGAUCACCCAUGUUCUUCAAAGUAUAUUUCUAGAAGGCUAAUGAA | – | – | 35 | 92.7 |
